Reference: ChEMBL document CHEMBL1130028, “A comparison of structure-activity relationships between spermidine and spermine analogue antineoplastics” (J Med Chem, 1997)
pIC50, pKi: −log10 of the molar value.

Key:
L1210 [1] = assay: Percentage of spermine (after 48 hr exposure to 500 uM) in L1210 cells.; format: functional, Mus musculus
How it was run: (§1)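 Log-phase L1210 cells were treated for 48 h with analogue at two concentrations. Cells were washed twice in cold RPMI-1640 and extracted with 0.6 N HClO4. Putrescine, spermidine and spermine were quantified by HPLC of dansyl derivatives and given as percent of untreated controls. Runs were in triplicate with untreated controls.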

[2] = Effect on ornithine decarboxylase (ODC) tested at 1 uM at 4 hour in L1210 cells; format: functional, Mus musculus
How it was run: (§2)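 L1210 cells were exposed to 1 μM analogue, for 4 h (ODC) or 6 h (AdoMetDC). Activity was measured as 14CO2 released from [14C]carboxyl-labelled L-ornithine (ODC) or S-adenosyl-L-methionine (AdoMetDC) and given as percent of untreated control. Each run included DEHSPM-treated positive controls. Values are the mean of at least three experiments.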

L1210 [3] = assay: Percentage of putrescine (after 48 hr exposure to 100 uM) in L1210 cells.; format: functional, Mus musculus; how it was run: as §1
L1210 [4] = assay: Percentage of putrescine after 48 hr exposure to the compound (500 uM ) in L1210 cells; format: functional, Mus musculus; how it was run: as §1
L1210 [5] = assay: Intracellular levels in L1210 cells following 500 uM exposure.; format: functional, Mus musculus
How it was run: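 L1210 cells were grown 48 h in medium containing 500 μM analogue. Cellular contents were analysed by HPLC of dansyl derivatives and given as pmol/10^6 cells, as parent drug and metabolites with the % of total drug in the cell.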

L1210 [6] = assay: Growth inhibitory activity against L1210 cells (48h); format: functional, cell-based; settings: Mus musculus, L1210, 48 h
How it was run: (§3)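 Murine L1210 leukemia cells were kept in log growth in RPMI-1640 with 10% fetal calf serum or NuSerum, HEPES-MOPS buffer and 1 mM aminoguanidine. IC50 is the concentration giving 50% of untreated control growth, as the mean of at least two experiments.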

L1210 [7] = assay: Growth inhibitory activity against L1210 cells (96h); format: functional, cell-based; settings: Mus musculus, L1210, 96 h; how it was run: as §3
[8] = biological target: Spermidine/spermine N(1)-acetyltransferase (SAT) (Mus musculus) (UniProt Q6P8J2+P48026); assay: Effect on Spermidine/Spermine-Acetyltransferase (SSAT ) at 10 uM at 48 hour in L1210 cells; format: functional, cell-based
Spermidine/spermine N(1)-acetyltransferase (SAT) (Mus musculus), sequence (P48026 whole entry, looked up): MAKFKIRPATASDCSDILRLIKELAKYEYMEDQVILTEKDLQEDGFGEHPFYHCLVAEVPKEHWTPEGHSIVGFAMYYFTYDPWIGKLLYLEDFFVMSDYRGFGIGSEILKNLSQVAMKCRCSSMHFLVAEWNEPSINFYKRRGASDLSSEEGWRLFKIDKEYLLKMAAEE
Spermidine/spermine N(1)-acetyltransferase (SAT) (Mus musculus), sequence (Q6P8J2 whole entry, looked up): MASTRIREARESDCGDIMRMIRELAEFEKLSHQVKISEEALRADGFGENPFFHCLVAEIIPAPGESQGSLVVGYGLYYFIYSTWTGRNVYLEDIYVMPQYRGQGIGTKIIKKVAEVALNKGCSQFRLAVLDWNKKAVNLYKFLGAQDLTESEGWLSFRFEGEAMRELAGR
How it was run: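 L1210 cells were exposed to 10 μM triamine for 48 h. SSAT activity was taken as [14C]N1-acetylspermidine formed from spermidine and [14C]acetyl-CoA, given as percent of untreated control. DENSPM-treated cells served as positive control. Values are the mean of at least three experiments.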

[9] = Binding affinity values for polyamine transporter was determined
[10] = biological target: T1, S-adenosylmethionine decarboxylase proenzyme 1 (Mus musculus) (UniProt P0DMN7); assay: Effect on S-Adenosyl-methionine decarboxylase (AdoMetDC) tested at 1 uM at 6 hour in L1210 cells; format: functional, cell-based; how it was run: as §2
T1 sequence (whole entry): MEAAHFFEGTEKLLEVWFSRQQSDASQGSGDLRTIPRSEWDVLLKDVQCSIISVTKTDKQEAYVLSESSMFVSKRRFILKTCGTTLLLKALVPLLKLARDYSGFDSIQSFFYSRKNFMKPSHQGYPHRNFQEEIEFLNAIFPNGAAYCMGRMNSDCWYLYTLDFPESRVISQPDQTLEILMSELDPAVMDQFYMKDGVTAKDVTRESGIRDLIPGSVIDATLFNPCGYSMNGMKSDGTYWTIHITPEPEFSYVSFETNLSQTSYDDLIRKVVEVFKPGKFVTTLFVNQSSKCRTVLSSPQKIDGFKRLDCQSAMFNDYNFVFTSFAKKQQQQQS

L1210 [11] = assay: Percentage of spermidine (after 48 hr exposure to 100 uM) in L1210 cells.
L1210 [12] = assay: Percentage of spermidine (after 48 hr exposure to 500 uM) in L1210 cells.
L1210 [13] = assay: Percentage of spermine after 48 hr exposure to the compound (500(15)uM ) in L1210 cells; format: functional, Mus musculus
How it was run: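 Log-phase murine L1210 leukemia cells (RPMI-1640, 10% fetal calf serum or NuSerum, HEPES-MOPS buffer, 1 mM aminoguanidine) exposed 48 h to analogue at two concentrations. Cells washed twice in cold RPMI-1640 and extracted with 0.6 N HClO4. Spermine in extracts quantified by HPLC of DANSYL derivatives and expressed as percent of untreated controls. Triplicate flasks per condition.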

L1210 [14] = assay: Percentage of putrescine after 48 hr exposure to the compound (100(3)uM ) in L1210 cells; format: functional, Mus musculus; how it was run: as §1
L1210 [15] = assay: Percentage of spermidine after 48 hr of exposure to the compound (100(3)uM ) in L1210 cells; format: functional, Mus musculus; how it was run: as §1
L1210 [16] = assay: Percentage of spermidine after 48 hr of exposure to the compound (500(15)uM ) in L1210 cells; format: functional, Mus musculus; how it was run: as §1
L1210 [17] = assay: Percentage of putrescine after 48 hr exposure to the compound (500(15)uM ) in L1210 cells; format: functional, Mus musculus; how it was run: as §1
L1210 [18] = assay: Percentage of spermine (after 48 hr exposure to 100 uM) in L1210 cells.; format: functional, Mus musculus; how it was run: as §1
[19] = The chronic lethal dose administered as intraperitoneal injection in mice; format: ADME; settings: mouse, in vivo, ip
How it was run: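 Female CD-1 mice, 10–12 weeks old. Analogue given as hydrochloride salt by ip injection three times daily for 6 days (18 doses). Appetite, weight and appearance monitored daily, and lethality scored 10 days after the final dose.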

CCCNCCCCNCCCN
Polyamine (L1210 [1]): 95% | ODC [2]: 14% | Polyamine (L1210 [3]): 0% | Polyamine (L1210 [4]): 0% | Picoequivalents of amine/10e6 cells (L1210 [5]): 19590 | pIC50 (L1210 [6]): < 4.00 | pIC50 (L1210 [7]): 4.26 | SSAT [8]: 500% | pKi [9]: 5.07 | AdoMetDC [10]: 64% | Spermidine % (L1210 [11]): 33% | Spermidine % (L1210 [12]): 16%

CCCNCCCCNCCCNCCC
Polyamine (L1210 [13]): 99% | ODC [2]: 75% | Polyamine (L1210 [14]): 6% | Polyamine (L1210 [15]): 35% | Polyamine (L1210 [16]): 12% | Picoequivalents of amine/10e6 cells (L1210 [5]): 15330 | Polyamine (L1210 [17]): 0% | pIC50 (L1210 [6]): < 4.00 | pIC50 (L1210 [7]): 4.48 | SSAT [8]: 1030% | pKi [9]: 4.59 | AdoMetDC [10]: 107%

CCCNCCCNCCCN
Polyamine (L1210 [1]): 49% | ODC [2]: 33% | Polyamine (L1210 [3]): 0% | Polyamine (L1210 [4]): 0% | Picoequivalents of amine/10e6 cells (L1210 [5]): 17710 | Polyamine (L1210 [18]): 56% | pIC50 (L1210 [6]): < 4.00 | pIC50 (L1210 [7]): 4.00 | SSAT [8]: 470% | pKi [9]: 4.48 | AdoMetDC [10]: 38% | Spermidine % (L1210 [11]): 29% | Spermidine % (L1210 [12]): 15%

CCNCCCCNCCCN
Polyamine (L1210 [1]): 61% | ODC [2]: 17% | Polyamine (L1210 [3]): 0% | Polyamine (L1210 [4]): 0% | Picoequivalents of amine/10e6 cells (L1210 [5]): 17990 | Polyamine (L1210 [18]): 84% | pIC50 (L1210 [6]): < 4.00 | pIC50 (L1210 [7]): 4.40 | SSAT [8]: 400% | pKi [9]: 5.15 | AdoMetDC [10]: 54% | Spermidine % (L1210 [11]): 26% | Spermidine % (L1210 [12]): 15%

CCCNCCCNCCCCN
Polyamine (L1210 [1]): 72% | ODC [2]: 18% | Polyamine (L1210 [3]): 0% | Polyamine (L1210 [4]): 0% | Picoequivalents of amine/10e6 cells (L1210 [5]): 18250 | Polyamine (L1210 [18]): 90% | pIC50 (L1210 [6]): < 4.00 | pIC50 (L1210 [7]): 4.55 | SSAT [8]: 1200% | pKi [9]: 5.52 | AdoMetDC [10]: 56% | Spermidine % (L1210 [11]): 25% | Spermidine % (L1210 [12]): 15%

CNCCCCNCCCCNC
ODC [2]: 20% | Polyamine (L1210 [3]): 0% | Polyamine (L1210 [4]): 0% | Picoequivalents of amine/10e6 cells (L1210 [5]): 20340 | pIC50 (L1210 [6]): < 4.00 | pIC50 (L1210 [7]): 6.05 | SSAT [8]: 510% | pKi [9]: 5.26 | AdoMetDC [10]: 86% | Spermidine % (L1210 [11]): 3% | Spermidine % (L1210 [12]): 0%

CCNCCCCNCCCCCNCCCCNCC
LD50 [19]: 48 mg/kg/day

CNCCCCNCCCNC
Polyamine (L1210 [1]): 54% | ODC [2]: 22% | Polyamine (L1210 [3]): 0% | Polyamine (L1210 [4]): 0% | Picoequivalents of amine/10e6 cells (L1210 [5]): 16090 | Polyamine (L1210 [18]): 58% | pIC50 (L1210 [6]): < 4.00 | pIC50 (L1210 [7]): 5.77 | SSAT [8]: 270% | pKi [9]: 5.29 | AdoMetDC [10]: 68% | Spermidine % (L1210 [11]): 5% | Spermidine % (L1210 [12]): 0%

CCNCCCNCCCCN
Polyamine (L1210 [1]): 53% | ODC [2]: 10% | Polyamine (L1210 [3]): 0% | Polyamine (L1210 [4]): 0% | Picoequivalents of amine/10e6 cells (L1210 [5]): 16990 | Polyamine (L1210 [18]): 80% | pIC50 (L1210 [6]): < 4.00 | pIC50 (L1210 [7]): 5.40 | SSAT [8]: 430% | pKi [9]: 5.07 | AdoMetDC [10]: 58% | Spermidine % (L1210 [11]): 25% | Spermidine % (L1210 [12]): 14%

CCCNCCCCNCCCCNCCC
ODC [2]: 86% | Polyamine (L1210 [3]): 0% | Polyamine (L1210 [4]): 0% | Picoequivalents of amine/10e6 cells (L1210 [5]): 15990 | pIC50 (L1210 [6]): < 4.00 | pIC50 (L1210 [7]): 5.22 | SSAT [8]: 420% | pKi [9]: 4.17 | AdoMetDC [10]: 123% | Spermidine % (L1210 [11]): 19% | Spermidine % (L1210 [12]): 7%
